Each structure is given as a SMILES string. Activity calls are given as the source filed them. The rule behind the calls is not given here.

The assay deals with T1, Protein deacetylase HDAC6 (Homo sapiens) (UniProt Q9UBN7).
T1 sequence (whole entry): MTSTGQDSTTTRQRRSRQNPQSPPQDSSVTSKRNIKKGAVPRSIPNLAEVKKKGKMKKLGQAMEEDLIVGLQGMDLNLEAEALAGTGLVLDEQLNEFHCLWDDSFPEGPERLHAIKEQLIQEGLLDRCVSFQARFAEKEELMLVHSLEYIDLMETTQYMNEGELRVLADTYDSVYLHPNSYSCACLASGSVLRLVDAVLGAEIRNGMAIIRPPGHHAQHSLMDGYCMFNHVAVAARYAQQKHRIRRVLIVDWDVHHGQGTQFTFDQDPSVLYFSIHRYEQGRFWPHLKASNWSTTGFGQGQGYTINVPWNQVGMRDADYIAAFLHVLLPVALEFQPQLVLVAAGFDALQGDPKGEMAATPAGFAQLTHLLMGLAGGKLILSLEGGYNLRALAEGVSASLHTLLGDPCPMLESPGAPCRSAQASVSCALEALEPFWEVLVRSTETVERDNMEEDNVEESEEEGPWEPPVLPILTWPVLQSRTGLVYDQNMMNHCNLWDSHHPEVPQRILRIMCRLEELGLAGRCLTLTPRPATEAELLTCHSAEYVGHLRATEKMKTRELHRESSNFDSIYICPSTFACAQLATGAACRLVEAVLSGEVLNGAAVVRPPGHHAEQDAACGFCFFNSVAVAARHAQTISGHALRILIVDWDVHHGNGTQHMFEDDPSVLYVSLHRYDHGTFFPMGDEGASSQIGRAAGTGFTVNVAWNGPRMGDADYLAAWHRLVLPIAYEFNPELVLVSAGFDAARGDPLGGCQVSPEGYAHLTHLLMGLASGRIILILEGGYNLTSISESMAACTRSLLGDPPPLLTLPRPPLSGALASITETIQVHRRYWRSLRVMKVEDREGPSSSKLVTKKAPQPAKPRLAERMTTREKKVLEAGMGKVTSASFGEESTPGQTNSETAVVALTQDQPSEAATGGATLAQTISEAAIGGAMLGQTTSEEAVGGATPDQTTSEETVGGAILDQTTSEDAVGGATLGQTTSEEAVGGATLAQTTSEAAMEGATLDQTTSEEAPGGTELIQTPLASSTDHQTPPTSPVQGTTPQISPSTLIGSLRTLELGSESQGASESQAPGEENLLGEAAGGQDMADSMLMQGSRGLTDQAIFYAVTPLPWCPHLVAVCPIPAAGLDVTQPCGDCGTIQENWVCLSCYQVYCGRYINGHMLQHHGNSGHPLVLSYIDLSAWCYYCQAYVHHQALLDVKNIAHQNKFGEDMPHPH
As to the kind of experiment: Inhibition of HDAC6 in human IGROV1 cells assessed as increase in tubulin acetylation at IC80 after 4 to 24 hrs by Western blot analysis. Type of assay: cell-based. As to conditions: IGROV-1. The essentials:
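Cells treated with various concentrations of HDAC inhibitors, collected, lysed and analysed by Western blotting.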

In the case of `COc1ccc(-c2ccc(/C=C/C=C/C(=O)NO)cc2)cc1C12CC3CC(CC(C3)C1)C2`, the outcome was inactive.

(Values after ChEMBL document CHEMBL3232764, “Influence of the adamantyl moiety on the activity of biphenylacrylohydroxamic acid-based HDAC inhibitors” (Eur J Med Chem, 2014).)
